Assay results: publication PMC5935190 (Drug Design, Development and Therapy, 2018)
≈ marks a conversion by molar mass, not a printed value. Entries after “also recorded” stand apart in the source; their conditions may differ.

Columns and labels:
[1] = biological target: T1, M. tuberculosis BioA (Mycobacterium tuberculosis, UniProt P9WQ81); test: biochemical; format: biochemical
T1 sequence (P9WQ81 1-437): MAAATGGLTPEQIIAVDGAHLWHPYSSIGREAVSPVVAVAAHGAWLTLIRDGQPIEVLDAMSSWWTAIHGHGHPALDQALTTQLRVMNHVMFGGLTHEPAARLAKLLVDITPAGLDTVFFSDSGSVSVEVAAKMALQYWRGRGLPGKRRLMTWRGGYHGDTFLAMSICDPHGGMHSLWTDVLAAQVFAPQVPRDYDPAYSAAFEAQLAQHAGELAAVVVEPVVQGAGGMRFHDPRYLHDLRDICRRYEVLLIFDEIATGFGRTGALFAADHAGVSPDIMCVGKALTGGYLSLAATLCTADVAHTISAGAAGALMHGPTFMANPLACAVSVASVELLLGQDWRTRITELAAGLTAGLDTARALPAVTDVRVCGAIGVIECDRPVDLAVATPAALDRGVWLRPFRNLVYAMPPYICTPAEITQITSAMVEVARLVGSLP

[2] = tested on: M. tuberculosis H37Rv; test: microbe, parasite or virus in culture; format: cell-based; settings: Mycobacterium tuberculosis, read-out: MIC90 in Sauton's medium
[3] = tested on: Chinese hamster ovary cell line (CHO); test: Cytotoxicity assay; format: cell-based; settings: at 50 μg/mL
Outline: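 CHO cells were grown in DMEM with 10% FBS and 1X antibiotic-antimycotic, then seeded at 1×10^4 cells per well. They were exposed to the test compound at 1 μg/mL to 200 μg/mL for 48 h. 0.01% resazurin dye was then added to measure cell viability.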

[4] = tested on: M. tuberculosis H37Rv; format: cell-based, Mycobacterium tuberculosis

SMILES: CC1(c2ccc(S(=O)(=O)c3ccccc3)cc2)OC(=O)C=CC1=O (stereo not shown) [Compound A65, 6-methyl-6-[4-(phenylsulfonyl)phenyl]-2H-pyran-2,5(6H)-dione]
- IC50 ([1]; IC50 (μM) BioA): 114 µM
- IC50 ([1]; IC50 (μg/mL) BioA, mean ± SD): 114 µM
- MIC90 [2]: 80 mg/L (≈ 234 µM)
- Toxicity in CHO cell line [3]: moderate toxicity

SMILES: O=C(O)c1ccc(C=NNC(=O)c2cccc3ccccc23)cc1 [Compound X21]
- Percent inhibition of BioA at 100 μg/mL [1]: weak inhibition; also recorded: poor inhibition
- MIC90 (μM) for M. tuberculosis growth inhibition [4]: 7.86 µM
- MIC90 (μg/mL) for M. tuberculosis growth inhibition [4]: 2.5 µg/mL
